Only some compounds are listed: those with a hit (about 3.8% of all), similar ones and a draw of the others.
rCAG binder: r(CAG) repeat RNA binding; actives 1.3% (n = 370,000); AID 651821; inhibition, % at 3 µM; TO-PRO-1 dye displacement fluorescence;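 active = inhibition above the plate cutoff, the mean of all test compounds on that plate plus 3 SD, cut at about 35% in these data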;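 note: higher means more dye released from RNA so lower well fluorescence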
T cell HTS: T cell immune modulation candidate; actives 0.068% (n = 330,000); 2C CD8+ T cell-vesicle binding, flow cytometry; hits give low values; response (vesicle binding), % at 7 µM; AID 2052;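 active = response, share of CD8 T cells binding vesicles, and their 90th percentile fluorescence all below set limits, cut at about 80% in these data, passing the limit was not always enough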;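 note: values below 100% mean blocked vesicle binding to the CD8+ T cells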
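Assay system: 2C TCR transgenic mouse naive CD8+ T cells, MACS-purified | Read-out: CD8+ gate FL2 mean fluorescence as % of same-row positive control | Signal: High-throughput flow cytometry with anti-B7-1 and anti-CD8 staining | Timing: Binding step 1.5 h, 37 °C, antibody labelling 20 min, ice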
V-ATPase pHluor: alters yeast V-ATPase proton transport. S. cerevisiae, pHLuorin cytosolic pH fluorescence. response, % at 10 µM. actives 0.37% (n = 350,000). AID 504577; in the data active = response mostly above about 7.3%, no sharp cut-off; inactive = mostly below about 5.4%; note: actives read high
Granule exo inh: lytic granule exocytosis inhibition; AID 651702; inhibition, % at 10 µM; actives 0.66% (n = 360,000); TALL-104 LAMP-1 surface exposure, flow cytometry; cells stimulated with thapsigargin and PMA;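 active = inhibition above about 55%, limit read from the data; inconclusive = no clear call, values can overlap the other calls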
Beta2AR agonist: human beta-2 adrenergic receptor agonism by FAP; response, % (no concentration beside the values); P07550; actives 0.43% (n = 340,000); Am2.2-beta2AR cells, FAP receptor internalization, flow cytometry;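 active = response above a set limit, near 3 SD of response in nonfluorescent compounds, cut at about 42% in these data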
Target sequence (P07550 whole entry, looked up): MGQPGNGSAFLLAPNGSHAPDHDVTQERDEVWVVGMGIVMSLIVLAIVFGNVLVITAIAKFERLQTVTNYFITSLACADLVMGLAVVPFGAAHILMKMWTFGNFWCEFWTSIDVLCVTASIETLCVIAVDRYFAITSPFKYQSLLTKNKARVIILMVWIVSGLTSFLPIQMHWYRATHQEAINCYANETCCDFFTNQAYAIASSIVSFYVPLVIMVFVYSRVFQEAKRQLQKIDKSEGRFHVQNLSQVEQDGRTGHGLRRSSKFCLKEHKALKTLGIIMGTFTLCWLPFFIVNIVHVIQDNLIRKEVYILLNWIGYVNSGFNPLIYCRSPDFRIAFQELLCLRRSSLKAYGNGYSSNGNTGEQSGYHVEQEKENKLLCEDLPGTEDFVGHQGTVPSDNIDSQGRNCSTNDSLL
MPTP block: inhibitors of mitochondrial permeability transition pore; isolated mouse mitochondria, Ca2+ swelling absorbance, 30 min; inhibition, % at 10 µM; actives 1.4% (n = 360,000); AID 602449;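 active = inhibition of 50% or more, scaled per plate between neutral and stimulator controls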
Rh123 counter: mitochondrial membrane potential, counter-screen; shares compounds with MPTP block; isolated mitochondria, Rhodamine 123 fluorescence; inhibition, % at 10 µM; actives 78% (n = 5,000); AID 624504; in the data active = inhibition above about 22%
MPTP abs DR: MPTP inhibition, dose response swelling confirmation. shares compounds with MPTP block. isolated mitochondria swelling, absorbance. IC50, µM. actives 58% (n = 780); in the data active = IC50 below about 20 µM
MPTP cs DR: active in counter-screen for permeability transition pore inhibitors | actives 49% (n = 780) | isolated mitochondria counterscreen, fluorescence read-out | AID 651564 | shares compounds with MPTP block | IC50, µM; in the data active = IC50 below about 80 µM
Large screens that a line does not name were inactive (follow-up assays come after a bar, where shown); ! = repeats disagree.

COC(=O)c1ccc(NC(=O)Nc2ccc(OC)c(OC)c2)cc1	none
COC(=O)[C@]12C[C@H](CC(=O)NCCC(C)C)C(=O)N(Cc3ccco3)C1=C[C@H](C1CCCC1)O[C@@H]2C	none (no result: T cell HTS, V-ATPase pHluor, Granule exo inh, Beta2AR agonist, MPTP block)
Cc1cc(Cl)ccc1NC(=S)NCCc1ccc(Cl)cc1	MPTP block 88 | Rh123 counter 81
CC(C)CN1C(=O)[C@@]2(CC(=O)N(C)C2c2ccccc2)c2cc(-n3cc(C(C)(C)O)nn3)ccc21 (some centres not stated)	none (no result: T cell HTS, V-ATPase pHluor, Granule exo inh, Beta2AR agonist, MPTP block)
Cc1ccc2nc(-c3ccc(NS(=O)(=O)c4ccc(F)c(F)c4)cc3)sc2c1	rCAG binder 75, MPTP block 60 | Rh123 counter 71
N=c1oc2cc(O)ccc2cc1C(=O)Nc1ccc(Br)cc1	MPTP block 61 | Rh123 counter 78
Cc1cccc(C)c1OCc1cc(C(=O)N2CCC(c3ccncc3)CC2)no1	none
CCOC(=O)c1nc(C)nc(Sc2n[nH]c(-c3cc(C(F)(F)F)cc(C(F)(F)F)c3)n2)c1C	MPTP block 65 | Rh123 counter 72
COc1ccccc1OCC(=O)Nc1ccc(S(=O)(=O)Nc2cc(C)on2)cc1	none
COc1ccc(NC(=O)Cc2cccc(F)c2)cc1S(=O)(=O)Nc1ccccc1Cl	Granule exo inh inconclusive, MPTP block 52.0 | Rh123 counter 69.8
Cc1ccc(/C=N/N2C(=S)SC(C)(C)C2N(O)C(=O)Nc2ccc([N+](=O)[O-])cc2)cc1 (configuration not stated)	MPTP block 91 | Rh123 counter 87
Cc1ccc(/C=C2\SC(=S)N(Cc3ccccc3)C2=O)o1	none
Cc1cc(Cl)ccc1NC(=S)NCc1ccc(S(N)(=O)=O)cc1	none
N#Cc1c(N(CCO)CCO)nc(N)c2c(N)nc3c(c12)CC(=O)N3Cc1cccs1	none (no result: rCAG binder)
Fc1ccc(NC(=S)N2CCCN(c3ccc(C(F)(F)F)cn3)CC2)c(F)c1	MPTP block 71 | Rh123 counter 45
Nn1c(SCC(=O)Nc2cc(C(F)(F)F)ccc2Cl)nnc1-c1n[nH]c2c1CCC2	none (no result: T cell HTS, V-ATPase pHluor, Granule exo inh, Beta2AR agonist, MPTP block)
Cc1ccc(C(=O)Nc2nc(=O)n(C(=O)CC(C)C)s2)cc1	MPTP block 58 | Rh123 counter 78
CC(C)[C@H](NC(=O)c1ccccc1)C(=O)N1CCC[C@H]1C(=O)NCCc1ccccc1Cl	none (no result: T cell HTS, V-ATPase pHluor, Granule exo inh, Beta2AR agonist, MPTP block)
COc1cccc(CNC(=O)C2CCN(c3ncnc4c3nc3n4CCCCC3)CC2)c1	none
CCCCOc1ccc(-c2nc(-c3cccnc3)no2)cc1	MPTP block 64 | Rh123 counter inactive | MPTP abs DR 14 | MPTP cs DR 14
COC(=O)c1cc2c(c3c4cc(F)ccc4n(S(=O)(=O)c4ccc(C)cc4)c13)C(=O)N(Cc1ccccc1)C2	none (no result: T cell HTS, V-ATPase pHluor, Granule exo inh, Beta2AR agonist, MPTP block)
Cc1cc(Cl)ccc1NC(=S)NCc1ccc(Cl)cc1	MPTP block 84 | Rh123 counter 99
Cc1cccc(NC(=S)NCCC(c2ccccc2)c2ccccc2)c1	MPTP block 87 | Rh123 counter 100
CC/C(=N\Nc1ccc([N+](=O)[O-])cc1)c1ccccc1	MPTP block 65 (no result: rCAG binder) | Rh123 counter 63
CCN(CC)C(=O)CC[C@H]1CC[C@]2(CCCN(C(=O)C(C)(C)C)C2)O1	none (no result: T cell HTS, V-ATPase pHluor, Granule exo inh, Beta2AR agonist, MPTP block)
O=C(NC1CCN(Cc2ccccc2)CC1)c1ccccc1	none
Fc1ccc2nc(Nc3nc4c(F)cc(F)cc4s3)sc2c1	MPTP block 97 | Rh123 counter 71
CCN=C1NC(c2ccc(C(F)(F)F)cc2)C(C(=O)OC)=C(C)N1Cc1ccccc1C(F)(F)F (configuration not stated)	none (no result: T cell HTS, V-ATPase pHluor, Granule exo inh, Beta2AR agonist, MPTP block)
CC1CCN(CCNC(=O)c2ccc3c(=O)n(Cc4ccc(Cl)cc4)c(=S)[nH]c3c2)CC1	MPTP block 90 (no result: rCAG binder) | Rh123 counter inactive
COc1ccccc1NS(=O)(=O)c1cc(NC(=O)c2ccc(Cl)nc2)ccc1Cl	MPTP block 55.6 | Rh123 counter 72.4
COC(=O)[C@]12C[C@H](CC(=O)N3CCOCC3)C(=O)N(CCc3ccc(OC)c(OC)c3)C1=C[C@H](C1CCCC1)O[C@@H]2C	none (no result: T cell HTS, V-ATPase pHluor, Granule exo inh, Beta2AR agonist, MPTP block)
COc1cc(NC(=O)c2ccccc2)c(C)cc1NC(=O)CSc1nnc(-c2ccccc2F)n1-c1ccc(C)cc1	none (no result: T cell HTS, V-ATPase pHluor, Granule exo inh, Beta2AR agonist, MPTP block)
